Test results as given in PMC3724457 (Cellular and molecular life sciences : CMLS, 2009).
Read-outs that look alike come from different tables or passages of the source. *1 amine or outer side, *2 acyl side, *3 side chain or, on linkers, in order; H or OH if unused. Where a SMILES comes first, the peptide text is derived from it. Bridges are numbered along the chain shown (N, C = ends). Roman numbers before positions name the chains, in order. [ ]: non-standard residue; d: D form. Actinocin(9to1) = Cc1c2oc3c(C)ccc(C(=O)[*:1])c3nc-2c(C(=O)[*:2])c(N)c1=O; NMeV = CN[C@H](C(=O)O)C(C)C; Sar = CNCC(=O)O

B1: GST-ZO1-PDZ2 WT (domain or fragment, human)
chain: KVTLVKSRKNEEYGLRLASHIFVKEISQDSLAARDGNIQEGDVVLKINGTVTENMSLTDAKTLIERSKGKLKMVVQRDE

Legend:
GST-ZO1-PDZ2 [1] = experiment: Kinetic SPR measurements; assay type: binding, human; conditions: 1 µM protein, POPC/POPE/POPS/PtdInsP (37:40:20:3) vesicles, 20 mM HEPES pH 7.4, 0.16 M KCl
Method in brief: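 GST-fused PDZ2 was expressed in E. coli BL21(DE3) with IPTG induction at 37°C for 4 h, then purified on glutathione-Sepharose. Active sensor surface carried PtdInsP-containing vesicles and the control surface carried POPC/POPE (60:40) vesicles, both from 0.4 mg/ml lipid solution and loaded to equal RU. Seven PtdInsP species were compared. Kinetic data gave relative membrane affinity only; no Kd was derived.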

GST-ZO2-PDZ2 = experiment: ELISA PtdInsP binding assay; parameters: species or system mouse; conditions: ELISA on PIP plates, absorbance 450 nm, n=3, protein 10 nM, 1 h room temperature
Method in brief: (§1)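 GST-fusion PDZ2 domains (ZO-1 human, ZO-2 mouse) or GST-PH domain of PLC-δ1 (positive control) at 10 nM, with GST as negative control, were incubated 1 h at room temperature on preblocked PtdInsP-coated plates. Wells were washed three times with PBS/0.1% Tween-20, then probed 1 h at room temperature with HRP-anti-GST. Detection used TMB substrate with absorbance at 450 nm; mean ± SD, n = 3.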

GST-ZO1-PDZ2 [2] = experiment: ELISA PtdInsP binding assay; parameters: species or system human; conditions: ELISA on PIP plates, absorbance 450 nm, n=3, protein 10 nM, 1 h room temperature
Method in brief: as §1

[3] = system: GST-ZO2-PDZ2 WT binding to Cx43 peptide; experiment: Pull-down competition by phospholipids; parameters: species or system mouse; conditions: 3 µg GST-ZO2-PDZ2 WT preincubated with phospholipid liposomes
Method in brief: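 3 μg GST-ZO-2 PDZ2 WT was preincubated with phospholipid liposomes at increasing concentrations. It was then pulled down with Cx43 C-terminal 20-mer peptide coupled to CNBr-activated Sepharose 4B at 5–7 mg/ml.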

[4] = target: Connexin43 (Homo sapiens) (UniProt P17302); conditions: cited from earlier work
GST-ZO1-PDZ1–3 = experiment: Lipid-overlay assay; assay type: binding, human; conditions: PIP strips, not quantitative, no membrane environment
Method in brief: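 A GST-fused human ZO-1 PDZ1–3 construct was overlaid on nitrocellulose membranes carrying immobilised phospholipids, following the manufacturer's protocol. GST served as negative control and the GST-PH domain of LL5α as positive control. Lipids were not in a membrane environment, and the readout is qualitative.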

GST-ZO2-PDZ2 WT (mouse) = experiment: SEC
[5] = target: Connexin 43 (Cx43) C-terminal peptide; experiment: ITC
nuclear speckles = conditions: transcriptional inhibition; ref [39]; cited from earlier work
[6] = target: Connexin43 (Homo sapiens) (UniProt P17302); conditions: cited from earlier work; remark: listed apart in the source
ZO-1 PDZ2 K194A [7] = target: ZO-1 PDZ2 K194A (Homo sapiens, UniProt Q07157, K194A); experiment: ITC peptide binding
Method in brief: (§2)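 Each PDZ2 domain, wild type or point mutant, was held at 20 μM in 20 mM HEPES, 150 mM NaCl, pH 7.5, degassed. It was titrated with 20 × 15 μl injections of 200 μM Cx43 C-terminal 20-mer peptide, stirred at 250 rpm, with 5 min between injections. Peptide-into-buffer dilution heat was subtracted, and integrated data were fitted to a binding model. Representative of duplicate runs.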

ZO-1 PDZ2 R219A [8] = target: ZO-1 PDZ2 R219A (Homo sapiens, UniProt Q07157, R219A); experiment: ITC peptide binding
Method in brief: as §2

ZO-1 PDZ2 R201A = ZO-1 PDZ2 R201A (Homo sapiens, UniProt Q07157, R201A); experiment: ITC peptide binding
Sequence of ZO-1 PDZ2 R201A (Q07157 186-264 R201A limits assumed): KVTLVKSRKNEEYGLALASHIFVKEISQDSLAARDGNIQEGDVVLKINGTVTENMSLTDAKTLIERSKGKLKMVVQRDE
Method in brief: as §2

ZO-1 PDZ2 K246A = ZO-1 PDZ2 K246A (Homo sapiens, UniProt Q07157, K246A); experiment: ITC peptide binding
Sequence of ZO-1 PDZ2 K246A (Q07157 186-264 K246A limits assumed): as the sequence (Q07157 186-264 R201A limits assumed) above, with A16R, K61A counted along it
Method in brief: as §2

ZO-1 PDZ2 R193A [9] = target: ZO-1 PDZ2 R193A (Homo sapiens, UniProt Q07157, R193A); experiment: ITC peptide binding
Method in brief: as §2

SEC = target: the molecule itself; experiment: SEC
ZO-1 PDZ2 K253A = target: T1, ZO-1 PDZ2 K253A (human, UniProt Q07157 186-264, K253A); experiment: ITC
T1 sequence: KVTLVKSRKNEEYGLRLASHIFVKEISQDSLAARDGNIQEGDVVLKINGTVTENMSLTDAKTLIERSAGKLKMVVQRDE

ZO-1 PDZ2 R251AK253A = target: T2, ZO-1 PDZ2 R251AK253A (human, UniProt Q07157 186-264, R251A | K253A); experiment: ITC
T2 sequence: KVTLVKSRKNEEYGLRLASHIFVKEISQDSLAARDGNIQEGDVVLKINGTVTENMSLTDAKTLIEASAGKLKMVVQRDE

ZO-1 PDZ2 R219A [10] = target: T3, ZO-1 PDZ2 R219A (human, UniProt Q07157 186-264, R219A); experiment: ITC
T3 sequence: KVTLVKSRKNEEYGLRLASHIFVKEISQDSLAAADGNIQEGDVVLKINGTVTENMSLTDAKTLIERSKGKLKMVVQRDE

GST-ZO1-PDZ2 WT = target: B1; experiment: ITC
ZO-1 PDZ2 R193A [11] = target: T4, ZO-1 PDZ2 R193A (human, UniProt Q07157 186-264, R193A); experiment: ITC
T4 sequence: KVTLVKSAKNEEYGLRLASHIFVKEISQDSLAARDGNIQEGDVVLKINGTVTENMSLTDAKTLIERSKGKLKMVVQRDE

ZO-1 PDZ2 R251A = target: T5, ZO-1 PDZ2 R251A (human, UniProt Q07157 186-264, R251A); experiment: ITC
T5 sequence: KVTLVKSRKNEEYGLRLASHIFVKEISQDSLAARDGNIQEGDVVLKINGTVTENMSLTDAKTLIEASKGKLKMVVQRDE

ZO-1 PDZ2 K194A [12] = target: T6, ZO-1 PDZ2 K194A (human, UniProt Q07157 186-264, K194A); experiment: ITC
T6 sequence: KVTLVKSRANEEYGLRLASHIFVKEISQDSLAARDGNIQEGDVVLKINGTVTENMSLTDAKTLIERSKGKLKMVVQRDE

Phosphatidylinositol 4,5-bisphosphate [PtdIns(4,5)P2]
PtdInsP selectivity (relative binding) (GST-ZO1-PDZ2 [1]): followed by PtdIns(3,4,5)P3, PtdIns(4,5)P2 and PtdIns(3,5)P2

PtdIns(3,4)P2
PtdInsP selectivity (relative binding) (GST-ZO1-PDZ2 [1]): slight preference | PtdInsP binding as compared to PtdIns(4,5)P2 or PtdIns(3,5)P2 (GST-ZO2-PDZ2): slightly stronger | PtdInsP binding as compared to PtdIns(4,5)P2 or PtdIns(3,5)P2 (GST-ZO1-PDZ2 [2]): slightly stronger | inhibition of association of GST-ZO2-PDZ2 with the Cx43 peptide [3]: inhibited association

PtdIns(3,5)P2
PtdInsP selectivity (relative binding) (GST-ZO1-PDZ2 [1]): followed by PtdIns(3,4,5)P3, PtdIns(4,5)P2 and PtdIns(3,5)P2

ZO-2 PDZ2 (from UniProt Q9UDY2)
Kd [4]: 391 µM

phosphatidylinositol [PtdIns]
lipid binding (GST-ZO1-PDZ1–3): bound non-selectively

phosphatidylserine [PS]
lipid binding (GST-ZO1-PDZ1–3): bound non-selectively | inhibition of association of GST-ZO2-PDZ2 with the Cx43 peptide [3]: no effect

phosphatidic acid [PA]
lipid binding (GST-ZO1-PDZ1–3): bound non-selectively

PtdIns(3,4,5)P3
PtdInsP selectivity (relative binding) (GST-ZO1-PDZ2 [1]): followed by PtdIns(3,4,5)P3, PtdIns(4,5)P2 and PtdIns(3,5)P2 | PtdInsP binding as compared to PtdIns(4,5)P2 or PtdIns(3,5)P2 (GST-ZO2-PDZ2): slightly stronger | PtdInsP binding as compared to PtdIns(4,5)P2 or PtdIns(3,5)P2 (GST-ZO1-PDZ2 [2]): slightly stronger | inhibition of association of GST-ZO2-PDZ2 with the Cx43 peptide [3]: inhibited association

GST-ZO2-PDZ2 WT (domain or fragment)
stoichiometry N (GST-ZO2-PDZ2 WT (mouse)): 2 | Kd [5]: 9.9 µM

Cc1c2oc3c(C)ccc(C(=O)N[C@@H]4C(=O)N[C@H](C(C)C)C(=O)N5CCC[C@H]5C(=O)N(C)CC(=O)N(C)[C@@H](C(C)C)C(=O)O[C@@H]4C)c3nc-2c(C(=O)N[C@@H]2C(=O)N[C@H](C(C)C)C(=O)N3CCC[C@H]3C(=O)N(C)CC(=O)N(C)[C@@H](C(C)C)C(=O)O[C@@H]2C)c(N)c1=O [actinomycin D] (I: T[dV]P[Sar][NMeV] / II: T[dV]P[Sar][NMeV]; ester I:1-I:C, II:1-II:C; linker I:N-II:N via Actinocin(9to1))
speckle protein distribution (nuclear speckles): fewer and/or abnormally large clusters

ZO-1 PDZ2 (from UniProt Q07157)
Kd [6]: 15.5 µM

NH2.PSSRASSRASSRPRPDDLEI.OH [Connexin43 peptide]
effect of mutation on peptide affinity (ZO-1 PDZ2 K194A [7]): little effect | effect of mutation on peptide binding (ZO-1 PDZ2 R219A [8]): no effect | binding to the Cx43 peptide (ZO-1 PDZ2 R201A): no significant binding | binding to the Cx43 peptide (ZO-1 PDZ2 K246A): no significant binding | effect of mutation on peptide affinity (ZO-1 PDZ2 R193A [9]): little effect

B1
stoichiometry N (SEC): 2

B2: Connexin 43 (Cx43) C-terminal peptide (peptide)
peptide: PSSRASSRASSRPRPDDLEI
Kd (ZO-1 PDZ2 K253A): 22 ± 3.6 µM | Kd (ZO-1 PDZ2 R251AK253A): 21 ± 3.2 µM | Kd (ZO-1 PDZ2 R219A [10]): 11 ± 1.6 µM | Kd (GST-ZO1-PDZ2 WT): 9.9 ± 1.3 µM | Kd (ZO-1 PDZ2 R193A [11]): 11 ± 2.1 µM | Kd (ZO-1 PDZ2 R251A): 19 ± 3.4 µM | Kd (ZO-1 PDZ2 K194A [12]): 12 ± 1.6 µM
